Key:
[1] = target: Cruzipain (Trypanosoma cruzi) (UniProt P25779); assay: Inhibition of recombinant Trypanosoma cruzi cruzain at 5 uM using Z-FR-AMC as substrate preincubated for 10 mins followed by substrate addition and measured at 12 sec interval for 5 mins by fluorimetric analysis relative to control; settings: time 15.0 min
Summary of the method: (§1)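 Recombinant rhodesain or cruzain (1 nM) in 0.1 M sodium acetate pH 5.5, 0.01% Triton X-100, 1 mM β-mercaptoethanol. Compound at a single concentration, either without or after 10 min enzyme pre-incubation. Inhibition is relative to DMSO, with E-64 as positive control. Done in duplicate (primary screen) or triplicate.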

[2] = target: Cruzipain (Trypanosoma cruzi) (UniProt P25779); assay: Inhibition of recombinant Trypanosoma cruzi cruzain at 10 uM using Z-FR-AMC as substrate and measured at 12 sec interval for 5 mins without preincubation by fluorimetric analysis relative to control
Summary of the method: as §1, with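 “pre-incubation. Z-FR-AMC 2.5 µM, read at 340/440 nm every 12 s for 5 min.” for “pre-incubation.”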

[3] = target: Rhodesain (Trypanosoma brucei rhodesiense) (UniProt Q95PM0); assay: Inhibition of recombinant Trypanosoma brucei rhodesain expressed in Pichia pastoris at 10 uM using Z-FR-AMC as substrate preincubated for 10 mins followed by substrate addition and measured at 12 sec interval for 5 mins by fluorimetric analysis relative to control; settings: time 15.0 min
Chain of Rhodesain (Trypanosoma brucei rhodesiense) (Q95PM0 1-450): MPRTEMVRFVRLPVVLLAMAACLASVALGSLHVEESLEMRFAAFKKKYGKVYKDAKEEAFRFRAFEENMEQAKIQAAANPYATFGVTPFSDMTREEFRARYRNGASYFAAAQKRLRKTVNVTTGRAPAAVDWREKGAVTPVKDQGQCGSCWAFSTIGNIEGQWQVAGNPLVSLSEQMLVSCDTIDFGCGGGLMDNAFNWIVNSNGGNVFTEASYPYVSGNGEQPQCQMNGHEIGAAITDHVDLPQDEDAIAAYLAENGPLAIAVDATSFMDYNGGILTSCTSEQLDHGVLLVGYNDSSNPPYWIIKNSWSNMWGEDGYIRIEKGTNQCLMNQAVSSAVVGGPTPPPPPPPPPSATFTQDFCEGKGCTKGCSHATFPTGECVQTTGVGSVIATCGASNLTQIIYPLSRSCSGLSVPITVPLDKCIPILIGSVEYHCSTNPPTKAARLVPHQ
Summary of the method: as §1, with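 “pre-incubation. Z-FR-AMC 2.5 µM, read at 340/440 nm every 12 s for 5 min.” for “pre-incubation.”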

[4] = tested on: Trypanosoma brucei brucei; assay: Trypanocidal activity against Trypanosoma brucei brucei Squib 427 assessed as reduction in parasite viability; type: functional, organism-based
[5] = tested on: Trypanosoma brucei rhodesiense; assay: Trypanocidal activity against Trypanosoma brucei rhodesiense STI B900 assessed as reduction in parasite viability; type: functional, organism-based
[6] = target: Rhodesain (Trypanosoma brucei rhodesiense) (UniProt Q95PM0); assay: Inhibition of recombinant Trypanosoma brucei rhodesain expressed in Pichia pastoris at 5 uM using Z-FR-AMC as substrate and measured at 12 sec interval for 5 mins without preincubation by fluorimetric analysis relative to control; summary of the method: as §1
Trypanosoma cruzi = assay: Trypanocidal activity against Trypanosoma cruzi Tulahuen C4 assessed as reduction in parasite viability; type: functional, organism-based
[7] = target: Rhodesain (Trypanosoma brucei rhodesiense) (UniProt Q95PM0); assay: Inhibition of recombinant Trypanosoma brucei rhodesain expressed in Pichia pastoris at 10 uM using Z-FR-AMC as substrate and measured at 12 sec interval for 5 mins without preincubation by fluorimetric analysis relative to control
Summary of the method: as §1, with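 “pre-incubation. Z-FR-AMC 2.5 µM, read at 340/440 nm every 12 s for 5 min.” for “pre-incubation.”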

[8] = target: Cruzipain (Trypanosoma cruzi) (UniProt P25779); assay: Inhibition of recombinant Trypanosoma cruzi cruzain at 10 uM using Z-FR-AMC as substrate preincubated for 10 mins followed by substrate addition and measured at 12 sec interval for 5 mins by fluorimetric analysis relative to control; settings: time 15.0 min
Summary of the method: as §1, with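 “pre-incubation. Z-FR-AMC 2.5 µM, read at 340/440 nm every 12 s for 5 min.” for “pre-incubation.”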

[9] = target: Cruzipain (Trypanosoma cruzi) (UniProt P25779); assay: Inhibition of recombinant Trypanosoma cruzi cruzain at 5 uM using Z-FR-AMC as substrate and measured at 12 sec interval for 5 mins without preincubation by fluorimetric analysis relative to control; summary of the method: as §1
[10] = target: Rhodesain (Trypanosoma brucei rhodesiense) (UniProt Q95PM0); assay: Inhibition of recombinant Trypanosoma brucei rhodesain expressed in Pichia pastoris at 5 uM using Z-FR-AMC as substrate preincubated for 10 mins followed by substrate addition and measured at 12 sec interval for 5 mins by fluorimetric analysis relative to control; settings: time 15.0 min; summary of the method: as §1
[11] = target: Rhodesain (Trypanosoma brucei rhodesiense) (UniProt Q95PM0); assay: Inhibition of recombinant Trypanosoma brucei rhodesain expressed in Pichia pastoris at 100 uM using Z-FR-AMC as substrate and measured at 12 sec interval for 5 mins without preincubation by fluorimetric analysis relative to control
Summary of the method: (§2)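 Run with no pre-incubation or with 10 min enzyme-compound pre-incubation. Fluorescence read at 340/440 nm. Concentration was set by solubility under assay conditions. Inhibition is against DMSO, with E-64 as positive control; triplicate.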

[12] = target: Cruzipain (Trypanosoma cruzi) (UniProt P25779); assay: Inhibition of recombinant Trypanosoma cruzi cruzain at 100 uM using Z-FR-AMC as substrate and measured at 12 sec interval for 5 mins without preincubation by fluorimetric analysis relative to control
Summary of the method: as §1, with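 “pre-incubation. Z-FR-AMC 2.5 µM, read at 340/440 nm every 12 s for 5 min.” for “pre-incubation.”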

[13] = target: Cruzipain (Trypanosoma cruzi) (UniProt P25779); assay: Inhibition of recombinant Trypanosoma cruzi cruzain at 100 uM using Z-FR-AMC as substrate preincubated for 10 mins followed by substrate addition and measured at 12 sec interval for 5 mins by fluorimetric analysis relative to control; settings: time 15.0 min
Summary of the method: as §1, with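 “pre-incubation. Z-FR-AMC 2.5 µM, read at 340/440 nm every 12 s for 5 min.” for “pre-incubation.”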

[14] = target: Rhodesain (Trypanosoma brucei rhodesiense) (UniProt Q95PM0); assay: Inhibition of recombinant Trypanosoma brucei rhodesain expressed in Pichia pastoris at 100 uM using Z-FR-AMC as substrate preincubated for 10 mins followed by substrate addition and measured at 12 sec interval for 5 mins by fluorimetric analysis relative to control; settings: time 15.0 min; summary of the method: as §2
Schistosoma mansoni [15] = assay: Inhibition of recombinant Schistosoma mansoni SmCB1 expressed in Pichia pastoris at 5 uM using Z-FR-AMC as substrate preincubated for 10 mins followed by substrate addition and measured at 23 sec interval for 30 mins by fluorimetric analysis relative to control
Summary of the method: (§3)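 SmCB1 (recombinant, 8 nM) in 0.1 M sodium acetate pH 5.5 with 0.01% Triton X-100 and 4 mM β-mercaptoethanol. Compound at 5 µM, either not pre-incubated or pre-incubated 10 min with enzyme. Z-FR-AMC 20 µM, fluorescence 340/440 nm every 23 s for 30 min. Inhibition is versus DMSO, with E-64 control; each condition in duplicate.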

Schistosoma mansoni [16] = assay: Inhibition of recombinant Schistosoma mansoni SmCB1 expressed in Pichia pastoris at 5 uM using Z-FR-AMC as substrate and measured at 23 sec interval for 30 mins without preincubation by fluorimetric analysis relative to control; summary of the method: as §3
[17] = target: Cruzipain (Trypanosoma cruzi) (UniProt P25779); assay: Inhibition of recombinant Trypanosoma cruzi cruzain at 100 uM preincubated with BSA for 5 mins followed by incubation with enzyme for 5 mins followed by substrate addition relative to control; settings: time 10.0 min
Summary of the method: (§4)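 For BSA sensitivity, compound was held 5 min with BSA (2 mg/mL in 0.001% Triton X-100), then 5 min with 1 nM cruzain, before substrate was added and activity monitored. Parallel runs omitted BSA under otherwise identical conditions.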

[18] = target: Cruzipain (Trypanosoma cruzi) (UniProt P25779); assay: Inhibition of recombinant Trypanosoma cruzi cruzain at 100 uM preincubated for 10 mins in absence of Triton X-100 relative to control
Summary of the method: (§5)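 To test detergent sensitivity, cruzain was pre-incubated 10 min at room temperature with compound with no Triton X-100, 0.01% or 0.1% Triton X-100. Cleavage of Z-FR-AMC was then followed at pH 5.5 in acetate buffer. Percent inhibition was compared across detergent levels.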

[19] = target: Cruzipain (Trypanosoma cruzi) (UniProt P25779); assay: Inhibition of recombinant Trypanosoma cruzi cruzain at 100 uM preincubated with enzyme for 5 mins followed by substrate addition in absence of BSA relative to control; summary of the method: as §4
[20] = target: Cruzipain (Trypanosoma cruzi) (UniProt P25779); assay: Inhibition of recombinant Trypanosoma cruzi cruzain at 100 uM preincubated for 10 mins in presence of 0.1% Triton X-100 relative to control; summary of the method: as §5
[21] = target: Cruzipain (Trypanosoma cruzi) (UniProt P25779); assay: Inhibition of recombinant Trypanosoma cruzi cruzain at 100 uM preincubated for 10 mins in presence of 0.01% Triton X-100 relative to control; summary of the method: as §5
[22] = target: Cruzipain (Trypanosoma cruzi) (UniProt P25779); assay: Inhibition of recombinant Trypanosoma cruzi cruzain at 20 uM using Z-FR-AMC as substrate preincubated for 10 mins followed by substrate addition and measured at 12 sec interval for 5 mins by fluorimetric analysis relative to control; settings: time 15.0 min
Summary of the method: as §1, with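 “pre-incubation. Z-FR-AMC 2.5 µM, read at 340/440 nm every 12 s for 5 min.” for “pre-incubation.”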

[23] = target: Rhodesain (Trypanosoma brucei rhodesiense) (UniProt Q95PM0); assay: Inhibition of recombinant Trypanosoma brucei rhodesain expressed in Pichia pastoris at 20 uM using Z-FR-AMC as substrate and measured at 12 sec interval for 5 mins without preincubation by fluorimetric analysis relative to control; summary of the method: as §2
[24] = target: Rhodesain (Trypanosoma brucei rhodesiense) (UniProt Q95PM0); assay: Inhibition of recombinant Trypanosoma brucei rhodesain expressed in Pichia pastoris at 20 uM using Z-FR-AMC as substrate preincubated for 10 mins followed by substrate addition and measured at 12 sec interval for 5 mins by fluorimetric analysis relative to control; settings: time 15.0 min; summary of the method: as §2
[25] = target: Cruzipain (Trypanosoma cruzi) (UniProt P25779); assay: Inhibition of recombinant Trypanosoma cruzi cruzain at 20 uM using Z-FR-AMC as substrate and measured at 12 sec interval for 5 mins without preincubation by fluorimetric analysis relative to control
Summary of the method: as §1, with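 “pre-incubation. Z-FR-AMC 2.5 µM, read at 340/440 nm every 12 s for 5 min.” for “pre-incubation.”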

[26] = target: Cruzipain (Trypanosoma cruzi) (UniProt P25779); assay: Inhibition of recombinant Trypanosoma cruzi cruzain at 10 uM preincubated for 10 mins in absence of Triton X-100 relative to control; summary of the method: as §5
[27] = target: Cruzipain (Trypanosoma cruzi) (UniProt P25779); assay: Inhibition of recombinant Trypanosoma cruzi cruzain at 10 uM preincubated for 10 mins in presence of 0.01% Triton X-100 relative to control; summary of the method: as §5
[28] = target: Cruzipain (Trypanosoma cruzi) (UniProt P25779); assay: Inhibition of recombinant Trypanosoma cruzi cruzain at 10 uM preincubated for 10 mins in presence of 0.1% Triton X-100 relative to control; summary of the method: as §5
[29] = target: Cruzipain (Trypanosoma cruzi) (UniProt P25779); assay: Inhibition of recombinant Trypanosoma cruzi cruzain at 10 uM preincubated with BSA for 5 mins followed by incubation with enzyme for 5 mins followed by substrate addition relative to control; settings: time 10.0 min; summary of the method: as §4
[30] = target: Cruzipain (Trypanosoma cruzi) (UniProt P25779); assay: Inhibition of recombinant Trypanosoma cruzi cruzain at 10 uM preincubated with enzyme for 5 mins followed by substrate addition in absence of BSA relative to control; summary of the method: as §4

Chain of Cruzipain (Trypanosoma cruzi) (P25779 123-467 limits assumed): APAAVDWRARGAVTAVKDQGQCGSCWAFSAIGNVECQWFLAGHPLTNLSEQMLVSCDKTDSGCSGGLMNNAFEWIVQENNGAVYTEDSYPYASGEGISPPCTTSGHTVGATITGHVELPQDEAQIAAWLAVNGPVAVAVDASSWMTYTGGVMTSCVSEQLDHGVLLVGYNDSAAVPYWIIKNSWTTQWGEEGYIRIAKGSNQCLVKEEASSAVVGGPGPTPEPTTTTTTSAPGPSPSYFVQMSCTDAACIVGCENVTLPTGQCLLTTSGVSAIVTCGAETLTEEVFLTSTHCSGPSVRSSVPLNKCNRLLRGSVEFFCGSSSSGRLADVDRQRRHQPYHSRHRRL

inhibition (Schistosoma mansoni [15]) [%] | inhibition (Schistosoma mansoni [16]) [%] | Structure (SMILES) | inhibition [1] [%] | inhibition [2] [%] | inhibition [3] [%] | IC50 [4] [µM] | IC50 [5] [µM] | inhibition [6] [%] | inhibition [7] [%] | inhibition [8] [%] | inhibition [9] [%] | inhibition [10] [%] | inhibition [11] [%] | inhibition [12] [%] | inhibition [13] [%] | inhibition [14] [%] | other results
– | – | CC(=O)c1ccc(NC(=O)CSc2nc(-c3ccccc3Cl)ns2)cc1 | 76.6 | 10 | 43 | 32 | 32 | 39.9 | 10 | 23 | 55.2 | 67.5 | – | – | – | – | IC50 (Trypanosoma cruzi): 32 µM
– | – | FC(F)(F)c1cccc(CNC2CCN(CCc3ccccc3)CC2)c1 | 65.1 | 0 | 8 | – | – | 20.3 | 1 | 6 | 23.1 | 70.8 | 12 | 7 | 22 | 14 | –
– | – | Cc1cc(Nc2ccc(C)c(Cl)c2)n2nc(C(F)(F)F)nc2n1 | 47.2 | 2 | 1 | 32 | – | 27.7 | 5 | 4 | 23.9 | 57.8 | 16 | 25 | 16 | 15 | –
0 | 44.9 | Cc1cc(NC(=O)C2c3ccccc3C(=O)N(CC(C)C)C2c2cccs2)no1 (stereo not drawn) | – | – | – | – | – | – | – | – | – | – | – | – | – | – | –
9.5 | 36.3 | CCOc1cc(Cl)c(C(C)NC(=O)c2cccc(OC)c2)cc1OCC (stereo not drawn) | – | – | – | – | – | – | – | – | – | – | – | – | – | – | –
– | – | COCCNCC(O)Cn1c2ccc(Cl)cc2c2cc(Cl)ccc21 (stereo not drawn) | 42.1 | 14 | 3 | 0.7 | 0.4 | 33.6 | 14 | 28 | 18.4 | 62.4 | 38 | 50 | 67 | 48 | inhibition [17]: 61.3%; inhibition [18]: 100%; inhibition [19]: 87.9%; inhibition [20]: 47.3%; inhibition [21]: 25.5%
– | – | Cc1nc2ccccc2c(O)c1CC=C(Cl)Cl | 99.1 | 4 | 2 | 32 | 32 | 43.4 | 5 | 11 | 61.5 | 77.1 | – | – | – | – | inhibition [22]: 7%; inhibition [23]: 4%; inhibition [24]: 3%; inhibition [25]: 3%
50 | 4.7 | Cc1ccc(CSCc2ccc(C(=O)NC3CC3)o2)cc1 | – | – | – | – | – | – | – | – | – | – | – | – | – | – | –
0.3 | 36.8 | O=C1C2=C(Nc3ccccc3SC2c2ccccc2)c2ccccc21 (stereo not drawn) | – | – | – | – | – | – | – | – | – | – | – | – | – | – | –
– | – | c1ccc(-c2ccc(-c3nc4ccccc4[nH]3)cc2)cc1 | 87.1 | 33 | 52 | 32 | 32 | 42.2 | 14 | 38 | 77 | 52.9 | – | – | – | – | inhibition [26]: 100%; IC50 (Trypanosoma cruzi): 32 µM; inhibition [27]: 38.4%; inhibition [28]: 7.3%; inhibition [29]: 29%; inhibition [30]: 41.3%
